Experimental findings from ChEMBL document CHEMBL4765491, “Discovery of Potent and Selective Methylenephosphonic Acid CD73 Inhibitors” (J Med Chem, 2021) are described below.

One data set has as its target 5'-nucleotidase (Homo sapiens, UniProt P21589). The data set is described as follows: Inhibition of human CD73 expressed in CHO cells incubated for 60 mins before addition of AMP and further incubated for 60 mins by colorimetric assay. The format is cell-based. In outline:
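Thawed stable CD73-CHO cells in HEPES pH 7.4 saline buffer with 0.1% glucose, 1500 cells/well. Preincubated 60 min at 37 °C with 16-point 1:3 compound dilutions (final 100–0 or 0.1–0 μM; 10 or 2% DMSO). 25 μM AMP then added, 60 min at 37 °C/5% CO2. Supernatant phosphate measured with PiColorLock Gold. Activity normalized to DMSO and no-cell wells. IC50 from a four-parameter fit.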

Data set [1] in a line: Clearance in Sprague-Dawley rat at 0.25 to 0.5 mg/kg, iv measured up to 24 hrs by LC-MS/MS analysis. It is filed as ADME, organism-based. Conditions: in vivo, dose 0.25-0.5 mg/kg. The method in brief: (§1)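 Male SD rats (0.27–0.30 kg), acclimated. Single IV bolus via femoral vein at 0.25 or 0.5 mg/kg in 31.6% DMA/36.8% ethanol/31.6% PEG. Jugular blood at predose, 5, 15, 30 min, 1, 2, 4, 6, 8, 24 h, collected into K2-EDTA; plasma spun at 4 °C, stored −80 °C until analysis.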

A short description of data set [2]: Half life in Sprague-Dawley rat at 0.25 to 0.5 mg/kg, iv measured up to 24 hrs by LC-MS/MS analysis. The format is ADME, organism-based. Conditions: in vivo, dose 0.25-0.5 mg/kg. The method in brief:
as §1

Structures are written as SMILES.

As usually defined, the IC50 is the point on the concentration scale where inhibition reaches its midpoint. Lower therefore signals higher potency. The clearance is the rate of elimination divided by the concentration. Read a high clearance as efficient removal. As usually defined, the half-life is how long it takes for the measured level to halve. Higher therefore signals slow loss.

Chain of 5'-nucleotidase (P21589 whole entry): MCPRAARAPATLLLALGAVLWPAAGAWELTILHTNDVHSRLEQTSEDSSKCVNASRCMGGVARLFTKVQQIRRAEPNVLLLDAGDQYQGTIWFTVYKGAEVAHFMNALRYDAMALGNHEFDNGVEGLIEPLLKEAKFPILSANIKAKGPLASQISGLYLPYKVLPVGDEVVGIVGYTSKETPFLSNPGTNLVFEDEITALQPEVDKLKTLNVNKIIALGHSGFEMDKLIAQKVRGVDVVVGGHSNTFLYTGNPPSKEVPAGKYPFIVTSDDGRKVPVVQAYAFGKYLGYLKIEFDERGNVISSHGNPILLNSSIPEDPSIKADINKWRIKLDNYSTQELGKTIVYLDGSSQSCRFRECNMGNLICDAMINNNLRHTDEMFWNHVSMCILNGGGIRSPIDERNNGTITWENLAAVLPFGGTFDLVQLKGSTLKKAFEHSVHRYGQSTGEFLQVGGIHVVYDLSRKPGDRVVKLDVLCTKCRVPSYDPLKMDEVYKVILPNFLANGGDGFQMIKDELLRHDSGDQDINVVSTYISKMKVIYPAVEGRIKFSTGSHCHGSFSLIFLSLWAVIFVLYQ

Compound `O=P(O)(O)COC[C@H]1O[C@@H](n2cnc3c(NCc4ccccc4Cl)nc(Cl)nc32)[C@H](O)[C@@H]1O` registered a half-inhibitory concentration (IC50) on 5'-nucleotidase of 46 nM.

As for `O=P(O)(O)COC[C@H]1O[C@@H](n2cnc3c(NC4CCCC4)cc(Cl)nc32)[C@H](O)[C@@H]1O`, on 5'-nucleotidase, the IC50 worked out at 33 nM.

The compound `C[C@H](Nc1nc(Cl)nc2c1ncn2[C@@H]1O[C@H](COCP(=O)(O)O)[C@@H](O)[C@H]1O)c1ccccc1` gave an IC50 against 5'-nucleotidase of 65 nM. This compound also had a clearance in data set [1] of 2.33 mL/min/kg. The half-life in data set [2] is 1.2 h.

Consider `O=P(O)(O)COC[C@H]1O[C@@H](n2cnc3c(NCCc4ccccc4)nc(Cl)nc32)[C@H](O)[C@@H]1O`, for which, at 5'-nucleotidase, the half-maximal inhibitory concentration (IC50) came to 105 nM.

The compound `O=P(O)(O)CCCOC[C@H]1O[C@@H](n2cnc3c(NCc4ccccc4)nc(Cl)nc32)[C@H](O)[C@@H]1O` had a 50% inhibitory concentration (IC50) on 5'-nucleotidase above 10000 nM.

For the compound `O=P(O)(O)COC[C@H]1O[C@@H](n2cnc3c(N4CCCC4)nc(Cl)nc32)[C@H](O)[C@@H]1O`, the concentration for half-maximal inhibition (IC50) against 5'-nucleotidase is 45 nM. This lies in the double-digit nanomolar range.

For `O=P(O)(O)COC[C@H]1O[C@@H](n2cnc3c(NC4CCCC4)nc(Cl)nc32)[C@H](O)[C@@H]1O`, at 5'-nucleotidase, the IC50 was determined as 26 nM. The compound further had a clearance in data set [1] of 6.17 mL/min/kg. For the same compound, the half-life in data set [2] was 0.97 h.

Compound `C[C@@H](Nc1nc(Cl)nc2c1ncn2[C@@H]1O[C@H](COCP(=O)(O)O)[C@@H](O)[C@H]1O)c1ccccc1` yielded a half-inhibitory concentration (IC50) against 5'-nucleotidase of 156 nM.

On 5'-nucleotidase, `O=P(O)(O)COC[C@H]1O[C@@H](n2cnc3c(NCc4ccccn4)nc(Cl)nc32)[C@H](O)[C@@H]1O` displayed an IC50 of 382 nM.

In turn, `O=P(O)(O)CCOC[C@H]1O[C@@H](n2cnc3c(NCc4ccccc4)nc(Cl)nc32)[C@H](O)[C@@H]1O` gave a half-inhibitory concentration (IC50) against 5'-nucleotidase above 10000 nM.

Turning to `Cc1ccccc1-c1nc(NC2CCCC2)c2ncn([C@@H]3O[C@H](COCP(=O)(O)O)[C@@H](O)[C@H]3O)c2n1`, at 5'-nucleotidase, half-maximal inhibition (IC50) was put at 3500 nM.

`Cn1cnnc1CNc1nc(Cl)nc2c1ncn2[C@@H]1O[C@H](COCP(=O)(O)O)[C@@H](O)[C@H]1O` had an IC50 against 5'-nucleotidase of 3200 nM.

The compound `COCc1nc(NC2CCCC2)c2ncn([C@@H]3O[C@H](COCP(=O)(O)O)[C@@H](O)[C@H]3O)c2n1` gave an IC50 against 5'-nucleotidase of 118 nM.

Take `CN(Cc1ccccc1Cl)c1nc(Cl)nc2c1ncn2[C@@H]1O[C@H](COCP(=O)(O)O)[C@@H](O)[C@H]1O`: inhibition at 5'-nucleotidase was half-maximal at 46 nM (IC50).

For `O=P(O)(O)COC[C@H]1O[C@@H](n2cnc3c(NC4CC4)nc(Cl)nc32)[C@H](O)[C@@H]1O`, the IC50 against 5'-nucleotidase amounted to 588 nM. Against the preceding compound, the IC50 is about 13-fold higher.

Regarding `O=P(O)(O)COC[C@H]1O[C@@H](n2cnc3c(NC4CCC4)nc(Cl)nc32)[C@H](O)[C@@H]1O`, it took 83 nM to reach half-maximal inhibition against 5'-nucleotidase (IC50).

As for `O=P(O)(O)COC[C@H]1O[C@@H](n2cnc3c(NC4CCCC4)nc(COC4CCNC4)nc32)[C@H](O)[C@@H]1O` (stereo partly specified), at 5'-nucleotidase, the half-maximal inhibitory concentration (IC50) is above 10000 nM.

`CC(C)Nc1nc(Cl)nc2c1ncn2[C@@H]1O[C@H](COCP(=O)(O)O)[C@@H](O)[C@H]1O` yielded an IC50 at 5'-nucleotidase of 192 nM.

`O=C(O)C(OC[C@H]1O[C@@H](n2cnc3c(NCc4ccccc4)nc(Cl)nc32)[C@H](O)[C@@H]1O)P(=O)(O)O` (stereo partly specified) returned an IC50 against 5'-nucleotidase of 110 nM.

With `C[C@H](Nc1cc(Cl)nc2c1cnn2[C@@H]1O[C@H](COCP(=O)(O)O)[C@@H](O)[C@H]1O)c1ccc(F)cc1`, the clearance in data set [1] is 0.3 mL/min/kg. For the same compound, the half-life in data set [2] is 4 h.

Regarding `C[C@H](Nc1nc(Cl)nc2c1cnn2[C@@H]1O[C@H](COCP(=O)(O)O)[C@@H](O)[C@H]1O)c1ccc(F)cc1`, in data set [1], the clearance is 0.333 mL/min/kg. Besides, the half-life in data set [2] is 4.5 h.

As to `O=P(O)(O)OP(=O)(O)OC[C@H]1O[C@@H](n2cnc3c(NCc4ccccc4)nc(Cl)nc32)[C@H](O)[C@@H]1O`, half-maximal inhibition on 5'-nucleotidase (IC50) was put at 0.4 nM.

Take `O=P(O)(O)COC[C@H]1O[C@@H](n2cnc3c(N4CCOCC4)nc(Cl)nc32)[C@H](O)[C@@H]1O`: the IC50 against 5'-nucleotidase is 148 nM.

Take `O=P(O)(O)COC[C@H]1O[C@@H](n2cnc3c(NCC4CCCC4)nc(Cl)nc32)[C@H](O)[C@@H]1O`: the IC50 against 5'-nucleotidase amounted to 124 nM.

In turn, `O=P(O)(O)COC[C@H]1O[C@@H](n2cnc3c(NC4CCCC4)nc(COc4ccccc4)nc32)[C@H](O)[C@@H]1O` gave an IC50 at 5'-nucleotidase of 13 nM.

Take `O=P(O)(O)COC[C@H]1O[C@@H](n2cnc3c(NC4CCCC4)nc(-c4ccccc4)nc32)[C@H](O)[C@@H]1O`: the IC50 against 5'-nucleotidase was determined as 245 nM. This IC50 is about 19-fold higher than that of the compound before.

In data set [1], `C[C@H](Nc1nc(Cl)nc2c1cnn2[C@@H]1O[C@H](COCP(=O)(O)O)[C@@H](O)[C@H]1O)c1ccccc1` gave a clearance of 0.517 mL/min/kg. In data set [2], the half-life is 2.4 h.

The compound `O=P(O)(O)COC[C@H]1O[C@@H](n2cnc3c(N[C@@H]4CCOC4)nc(Cl)nc32)[C@H](O)[C@@H]1O` showed an IC50 on 5'-nucleotidase of 84 nM.

`O=P(O)(O)COC[C@H]1O[C@@H](n2cnc3c(NCCc4ccccc4F)nc(Cl)nc32)[C@H](O)[C@@H]1O`: the midpoint of inhibition on 5'-nucleotidase, the IC50, lay at 121 nM.

As to `COc1ccccc1CCNc1nc(Cl)nc2c1ncn2[C@@H]1O[C@H](COCP(=O)(O)O)[C@@H](O)[C@H]1O`, the IC50 on 5'-nucleotidase is 173 nM. This IC50 and that of the compound before are within 1.5-fold of each other.

At 5'-nucleotidase, `O=P(O)(O)COC[C@H]1O[C@@H](n2cnc3c(NCc4ccccc4)nc(Cl)nc32)[C@H](O)[C@@H]1O` displayed an IC50 of 58 nM.

In turn, `O=C(O)C(OC[C@H]1O[C@@H](n2cnc3c(NCc4ccccc4)nc(Cl)nc32)[C@H](O)[C@@H]1O)C(=O)O` showed an IC50 against 5'-nucleotidase of 1000 nM.

`Cn1cc(CNc2nc(Cl)nc3c2ncn3[C@@H]2O[C@H](COCP(=O)(O)O)[C@@H](O)[C@H]2O)cn1` displayed a half-maximal inhibitory concentration (IC50) against 5'-nucleotidase of 201 nM.

In turn, `O=P(O)(O)COC[C@H]1O[C@@H](n2ncc3c(NC4CCCC4)cc(Cl)nc32)[C@H](O)[C@@H]1O` yielded an IC50 on 5'-nucleotidase of 4.5 nM.
